Measured values from ChEMBL document CHEMBL1145748, “Nonpeptide alphavbeta3 antagonists. 8. In vitro and in vivo evaluation of a potent alphavbeta3 antagonist for the prevention and treatment of osteoporosis” (J Med Chem, 2003).
pIC50: −log10 of the molar value.

What was measured:
[1] = Partition coefficient (logP); assay type: physicochemical; settings: octanol/water
How it was run: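 Partitioning between octanol and pH 7.4 buffer.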

[2] = Bioavailability in dog; assay type: ADME, organism-based, Canis lupus familiaris; settings: in vivo
How it was run: (§1)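 Dogs given 0.2 mpk iv and 1 mpk po, in water; bioavailability, clearance and half-life taken from the plasma PK profile.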

[3] = Plasma clearance in dog was determined; assay type: ADME, organism-based, Canis lupus familiaris; how it was run: as §1
[4] = Percent binding of compound towards human plasma protein was determined; assay type: ADME, cell-free
How it was run: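 Human plasma, diluted, with ultrafiltration in pH 7.4 buffer at room temperature. Solutions analyzed by HPLC; high-throughput format.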

[5] = molecular target: Integrin alpha-V/beta-3 (Homo sapiens, UniProt P05106+P06756); assay: Inhibition of alphaV-beta3 integrin binding; assay type: protein-complex assay
Integrin alpha-V/beta-3, sequence (P05106 27-788 limits assumed): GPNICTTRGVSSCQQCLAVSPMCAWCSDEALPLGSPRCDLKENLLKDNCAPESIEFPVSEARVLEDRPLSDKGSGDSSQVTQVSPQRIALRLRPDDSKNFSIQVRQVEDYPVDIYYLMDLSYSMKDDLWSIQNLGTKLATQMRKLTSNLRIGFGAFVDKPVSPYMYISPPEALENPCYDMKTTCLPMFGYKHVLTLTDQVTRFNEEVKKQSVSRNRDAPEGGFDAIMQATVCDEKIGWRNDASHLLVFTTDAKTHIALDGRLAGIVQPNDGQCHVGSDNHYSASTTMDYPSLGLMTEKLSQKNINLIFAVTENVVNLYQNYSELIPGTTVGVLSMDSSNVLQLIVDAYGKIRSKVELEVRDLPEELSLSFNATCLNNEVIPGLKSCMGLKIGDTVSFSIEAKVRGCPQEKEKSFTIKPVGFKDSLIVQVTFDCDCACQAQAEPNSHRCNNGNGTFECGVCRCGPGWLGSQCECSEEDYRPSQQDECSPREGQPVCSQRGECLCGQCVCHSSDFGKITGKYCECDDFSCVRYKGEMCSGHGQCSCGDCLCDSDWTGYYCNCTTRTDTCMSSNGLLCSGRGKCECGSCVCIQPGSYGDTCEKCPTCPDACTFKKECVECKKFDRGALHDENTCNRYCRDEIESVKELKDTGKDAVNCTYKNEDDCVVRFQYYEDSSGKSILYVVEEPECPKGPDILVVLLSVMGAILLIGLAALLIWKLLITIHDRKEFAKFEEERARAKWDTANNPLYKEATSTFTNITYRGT
Integrin alpha-V/beta-3, sequence (P06756 31-889 limits assumed): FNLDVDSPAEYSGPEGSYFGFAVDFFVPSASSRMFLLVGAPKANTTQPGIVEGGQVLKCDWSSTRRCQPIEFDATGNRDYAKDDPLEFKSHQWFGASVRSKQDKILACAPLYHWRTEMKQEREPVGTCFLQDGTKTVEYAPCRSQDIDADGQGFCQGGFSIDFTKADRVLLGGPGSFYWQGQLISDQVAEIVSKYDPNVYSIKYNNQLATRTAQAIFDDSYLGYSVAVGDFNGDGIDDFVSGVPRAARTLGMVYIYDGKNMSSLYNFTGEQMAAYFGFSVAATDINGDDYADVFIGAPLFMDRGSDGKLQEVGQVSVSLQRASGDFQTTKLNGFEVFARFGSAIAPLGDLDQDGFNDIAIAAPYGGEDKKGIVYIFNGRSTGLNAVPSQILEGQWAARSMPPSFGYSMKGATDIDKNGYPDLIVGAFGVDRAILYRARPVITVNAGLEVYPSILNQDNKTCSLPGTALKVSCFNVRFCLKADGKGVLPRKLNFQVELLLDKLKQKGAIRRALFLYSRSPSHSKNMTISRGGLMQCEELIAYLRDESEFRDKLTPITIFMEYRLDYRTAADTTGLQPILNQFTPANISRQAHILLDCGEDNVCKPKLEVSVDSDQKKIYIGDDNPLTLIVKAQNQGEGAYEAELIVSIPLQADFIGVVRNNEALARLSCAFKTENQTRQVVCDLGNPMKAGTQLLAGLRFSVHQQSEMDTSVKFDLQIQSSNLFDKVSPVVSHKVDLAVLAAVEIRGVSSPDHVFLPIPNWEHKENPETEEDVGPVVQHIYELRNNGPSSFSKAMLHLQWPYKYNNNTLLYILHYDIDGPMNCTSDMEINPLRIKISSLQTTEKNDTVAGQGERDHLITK
Integrin alpha-V/beta-3, sequence (P06756 891-1048 limits assumed): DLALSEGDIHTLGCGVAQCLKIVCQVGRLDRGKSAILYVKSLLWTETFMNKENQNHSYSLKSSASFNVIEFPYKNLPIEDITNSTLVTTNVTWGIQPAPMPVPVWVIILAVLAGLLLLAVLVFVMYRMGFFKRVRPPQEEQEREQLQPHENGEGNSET
How it was run: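 Scintillation-proximity assay. Displacement of a 125I-labelled iodobenzenesulfonylamino naphthyridine propionic acid radioligand from purified recombinant human αvβ3 is measured.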

[6] = Half life of compound was determined in dog; assay type: ADME, organism-based, Canis lupus familiaris; settings: in vivo; how it was run: as §1
[7] = species: Rattus norvegicus; assay: Inhibitory effect of 10 mpk compound b.i.d. for 28 days was determined by bone mineral density in ovariectomized female rat; assay type: functional
How it was run: (§2)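 Female rats ovariectomized and, within 24 h, dosed orally b.i.d. for 28 days (n = 10/group), with sham and OVX-vehicle groups. BMD measured by DXA at the distal femoral metaphysis and central femur. Result expressed as DFM:central BMD ratio (mean ± SEM).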

[8] = Half life of compound was determined in rat; assay type: ADME, organism-based; settings: in vivo
[9] = Plasma clearance in rat was determined; assay type: ADME, organism-based
[10] = species: Rattus norvegicus; assay: Inhibitory effect of 30 mpk compound b.i.d. for 28 days was determined by bone mineral density in ovariectomized female rat; assay type: functional; how it was run: as §2
[11] = Half life of compound was determined in rhesus monkey; assay type: ADME; settings: cercopithecidae, in vivo
[12] = Plasma clearance in rhesus monkey was determined; assay type: ADME, organism-based; settings: cercopithecidae
[13] = species: Rattus norvegicus; assay: distal femoral metaphysis bone mineral density in young male rat after constant infusion of compound was determined; assay type: functional
How it was run: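 Growing male Sprague–Dawley rats (160 g) treated 10 days. Compound at 60 mg/mL in water with <1 equiv 1 N HCl, given by implanted subcutaneous osmotic minipump to a steady-state concentration of 800 nM (n = 15). PK checked in 3 parallel rats. Alendronate control 0.005 mpk sc qd. Right femur excised, stored in 70% ethanol, DFM BMD by DXA.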

[14] = Selectivity for alphaV-beta3 over alphaV-beta5 integrins; design: species or system Homo sapiens
How it was run: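 αvβ3 binding is measured by SPA displacement of a 125I-iodobenzenesulfonylamino radioligand from purified recombinant human αvβ3. The αvβ5 counterscreen uses the same radioligand displaced from purified recombinant αvβ5 in a similar SPA.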

[15] = Bioavailability in rat; assay type: ADME, organism-based; settings: in vivo
[16] = Bioavailability of compound was determined in rhesus monkey; assay type: ADME, organism-based, Macaca mulatta; settings: in vivo

logP [1] | bioavailability [2] | clearance [3] | Plasma protein binding [4] | pIC50 [5] | half-life [6] | Compound | other results
-0.55 | 10% | 70 mL/min/kg | 61% | 9.60 | 0.9 h | O=C(O)C[C@@H](c1cccnc1)N1CCN(CCCc2ccc3c(n2)NCCC3)C1=O | 
0.21 | 64% | 6.4 mL/min/kg | 88% | 10.10 | 3.5 h | COc1ccc([C@H](CC(=O)O)N2CCN(CCCc3ccc4c(n3)NCCC4)C2=O)cn1 | DFM:central BMD ratio [7]: 0.908; half-life [8]: 3 h; clearance [9]: 47 mL/min/kg; DFM:central BMD ratio [10]: 0.951; half-life [11]: 2 h; clearance [12]: 9 mL/min/kg; BMD [13]: 142.2 mg cm**-2; pIC50 [14]: 8.00; bioavailability [15]: 26%; bioavailability [16]: 74%
 |  |  |  | 9.40 |  | COc1ccc([C@H](CC(=O)O)N2CCN(CCCc3ccc4c(n3)NC(O)CC4)C2=O)cn1 (some centres not stated) | 
 |  |  |  | 8.52 |  | COc1ccc([C@H](CC(=O)O)N2CCN(CCC(=O)c3ccc4c(n3)NCCC4)C2=O)cn1 | 
0.8 | 75% | 4.1 mL/min/kg | 98% | 10.00 | 2.7 h | O=C(O)C[C@@H](c1ccc2c(c1)OCC2)N1CCN(CCCc2ccc3c(n2)NCCC3)C1=O | 
 |  |  |  | 6.85 |  | COc1ccc([C@H](CC(=O)O)N2CCN(CCCc3ccc4c(n3)NC(=O)CC4)C2=O)cn1 | 
0.82 | 94% | 5.1 mL/min/kg | 95% | 9.46 | 2.6 h | COc1ccc([C@H](CC(=O)O)N2CCN(CCCc3ccc4c(n3)NCCC4)C2=O)cc1F | 
